Bounds are passed on as bounds.

The nature of series [1]: Inhibition of TPA-induced EBV-early antigen activation in human Raji cells. The format is cell-based, human gammaherpesvirus 4. An outline of the steps: (§1)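 Raji cells incubated 48 h at 37 °C in medium with n-butyric acid (4 mM), TPA (32 pmol) and test compound at molar ratios to TPA (1000, 500, 100). Smears were stained for EBV-EA by indirect immunofluorescence. Induction is given as % of TPA-alone control (100%).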

A short description of series [2]: Cytotoxicity against human Raji cells assessed as cell viability at 1000 molar ratio. Format: cell-based. The following applies: read-out: Activity. An outline of the steps:
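Raji cell viability was recorded as a percentage in the EBV-EA setup: 48 h at 37 °C with n-butyric acid (4 mM), TPA (32 pmol) and compound at 32 nmol (1000:1 molar ratio to TPA).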

Series [3] relates to Raji. As to the kind of experiment: Inhibition of TPA-induced EBV-early antigen activation in human Raji cells at 500 molar ratio relative to TPA. The format is cell-based. The following applies: human gammaherpesvirus 4. On the set-up: scale not given: the % may be the effect or the level left. An outline of the steps: as §1
Series [4] deals with Raji. Description: Inhibition of TPA-induced EBV-early antigen activation in human Raji cells at 1000 molar ratio relative to TPA. Format: cell-based. On the set-up: scale not given: the % may be the effect or the level left. The following applies: human gammaherpesvirus 4. An outline of the steps:
as §1

Series [5] relates to Raji. As to the kind of experiment: Inhibition of TPA-induced EBV-early antigen activation in human Raji cells at 100 molar ratio relative to TPA. Format: cell-based. More on the design: scale not given: the % may be the effect or the level left. The following applies: human gammaherpesvirus 4. An outline of the steps: as §1
Series [6] can be described thus: Scavenging activity against (+/-)-(E)-methyl-2-[(E)-hydroxyimino]-5-nitro-6-methoxy-3-hexemide-induced NO generation in human Chang liver cells. Format: functional. An outline of the steps: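 Human Chang liver cells (5 × 10^5/mL) were cultured in MEM Eagle medium for 3 days. Samples (350 nmol) were added 1 min before NOR 1 (350 nmol), then incubated 1 h in a CO2 incubator. Transformed cells were counted under light microscopy (×100, >250 cells). The inhibitory ratio is transformed % with NOR 1 alone divided by transformed % with NOR 1 plus sample, with NOR 1 taken as 1.0.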

The subject of series [7] is Raji. As to the kind of experiment: Inhibition of TPA-induced EBV-early antigen activation in human Raji cells at 10 molar ratio relative to TPA. The format is cell-based. On the set-up: scale not given: the % may be the effect or the level left. The following applies: human gammaherpesvirus 4.
The species entered for series [8] is Mus musculus. As to the kind of experiment: Inhibition of tumor promotion in mouse assessed as papilloma bearing mouse after 10 weeks. The format is functional. An outline of the steps: (§2)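 Two-stage mouse skin carcinogenesis using DMBA and TPA as promoter. Groups were 15 mice housed five per cage with water ad libitum. The percentage of papilloma-bearing mice was scored at 10 and 20 weeks of promotion in treated versus untreated groups.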

The species named for series [9] is Mus musculus. Description: Inhibition of tumor promotion in mouse assessed as papilloma bearing mouse after 20 weeks. The format is functional. An outline of the steps:
as §2

As for `COc1c2occc2cc2ccc(=O)oc12` [METHOXSALEN], the IC50 in series [1] is recorded as 490 molar ratio. Also, the viability at 1000 molar ratio in series [2] worked out at 60%. The Activity in series [3] was 55.2%; in series [4], 14.2%; in series [5] it was 83.1%; in [7], 100%. The Ratio in series [6] is 1.3.

The compound `CC1=C(/C=C/C(C)=C/C=C/C(C)=C/C(=O)O)C(C)(C)CCC1` [TRETINOIN] returned an IC50 in series [1] of 482 molar ratio. Moreover, the viability at 1000 molar ratio in series [2] stood at 60%. The Activity amounted to 49.3% in [3], 15.3% in series [4], 76.3% in [5] and 100% in [7].

In [1], `CC(C)=CCC/C(C)=C/Cc1c(O)cc(O)c2c1O[C@H](c1ccc(O)cc1)CC2=O` [SOPHORAFLAVANONE A] displayed an IC50 of 215 molar ratio. Besides, the viability at 1000 molar ratio in [2] was determined as 70%. The Activity in series [3] came out at 18.5%; in series [4], 0%; in [5], 56.4%; in [7] it was 89.3%. Further, the Ratio in series [6] is on record as 2.1.

The compound `CC(C)=CCc1c(O)ccc(C(=O)/C=C/c2ccc(O)cc2)c1O` [ISOBAVACHALCONE] yielded an IC50 in series [1] of 320 molar ratio. The viability at 1000 molar ratio in series [2] is 60%. Further, the results for the “inhibition (INH)” value in series [8] and in series [9] were 20% and 80%, respectively. The Activity in series [3] came to 26.3%; in series [4], 0%; in series [5], 63%; in series [7] it was 98.4%. Besides, in series [6], the Ratio came out at 2.

As for `CC1(C)CCc2c(ccc(C(=O)/C=C/c3ccc(O)cc3)c2O)O1` [DORSMANNIN A], the IC50 in series [1] is given as 583 molar ratio. The viability at 1000 molar ratio in series [2] was 60%. Also, the Activity in [3] is 61.7%; in series [4] it was 34.2%; in series [5], 86%; in series [7], 100%. Also, in series [6], the Ratio was 1.9.

In the case of `CC1(C)N([O])C(c2ccc(C(=O)O)cc2)=[N+]([O-])C1(C)C`, in series [6], the Ratio turned out to be 8.

As to `CC(C)=CCc1c(O)ccc2ccc(=O)oc12` [OSTHENOL], the IC50 in [1] is recorded as 290 molar ratio. In series [2], the viability at 1000 molar ratio amounted to 70%. Besides, the Activity in [3] turned out to be 30.1%; in series [4], 0%; in series [5] it was 69.8%; in series [7], 90.6%. Also, the Ratio in series [6] is 2.

In series [1], `CC(C)=CCCC(C)(O)CCc1c(O)ccc(C(=O)/C=C/c2ccc(O)cc2)c1O` (stereo not given) [XANTHOANGELOL J] displayed an IC50 of 264 molar ratio. Further, the viability at 1000 molar ratio in series [2] was 70%. The Activity is 12.5% in [3], 0% in series [4], 66.8% in [5] and 90.2% in series [7]. In [6], the Ratio is on record as 2.4.

`C=C[C@@H](O)C#CC#C[C@@H](O)/C=C\CCCCCCCCOC(C)=O` gave an IC50 in [1] of 511 molar ratio. Further, the viability at 1000 molar ratio in series [2] came to 60%. In addition, the Activity turned out to be 53.1% in series [3], 18.7% in series [4], 81.4% in [5] and 100% in [7]. The Ratio in series [6] stood at 1.2.

As for `COc1ccc(C(=O)CCc2ccc(O)cc2)c2c1CCC(C)(C)O2` [DEOXYDIHYDROXANTHOANGELOL H], in series [1], the IC50 was found to be 563 molar ratio. The viability at 1000 molar ratio in series [2] is 60%. Also, the Activity in series [3] was 56.7%; in [4], 27.4%; in series [5] it was 81.6%; in series [7], 100%. The Ratio in [6] turned out to be 1.6.

Compound `COc1cc(O)c2c(c1CC=C(C)C)O[C@H](c1ccc(O)cc1)CC2=O` [MUNDULEAFLAVANONE B] returned an IC50 in [1] of 230 molar ratio. Moreover, in series [2], the viability at 1000 molar ratio is 70%. Moreover, the Activity in [3] was 24.9%; in series [4], 0%; in series [5], 66.7%; in series [7] it was 90.3%. Also, in [6], the Ratio was 2.3.

The compound `COc1c2ccoc2c(OC)c2oc(=O)ccc12` [ISOPIMPINELLIN] came in with an IC50 in series [1] of 486 molar ratio. For the same compound, the viability at 1000 molar ratio in series [2] was 60%. The Activity came to 57.4% in series [3], 12.1% in [4], 81.5% in series [5] and 100% in series [7]. The Ratio in [6] was 1.4.

`CC1(C)[C@@H](O[C@H]2O[C@H](C(=O)O)[C@@H](O)[C@H](O)[C@H]2O[C@@H]2O[C@H](C(=O)O)[C@@H](O)[C@H](O)[C@H]2O)CC[C@]2(C)[C@H]3C(=O)C=C4[C@@H]5C[C@@](C)(C(=O)O)CC[C@]5(C)CC[C@@]4(C)[C@]3(C)CC[C@@H]12` [GLYCYRRHIZIN]: the IC50 in series [1] is on record as 572 molar ratio. Moreover, the viability at 1000 molar ratio in series [2] was above 80%. In addition, the Activity in series [3] stood at 63.3%; in series [4], 27.4%; in [5], 83.3%; in [7], 100%. Further, in series [6], the Ratio is 2.2.

As to `COc1ccc(C(=O)/C=C/c2ccc(O)cc2)c2c1CCC(C)(C)O2` [DEOXYXANTHOANGELOL H], the IC50 in [1] is 578 molar ratio. Further, the viability at 1000 molar ratio in [2] was determined as 60%. Also, the Activity amounted to 60.5% in [3], 32.1% in series [4], 85.2% in series [5] and 100% in series [7]. Further, the Ratio in series [6] stood at 1.5.

On to `CC(C)=CCCC1(C)CCc2c(O)ccc(C(=O)/C=C/c3ccc(O)cc3)c2O1` (stereo not given), for which the IC50 in [1] is listed as 273 molar ratio. Further, the viability at 1000 molar ratio in series [2] was determined as 70%. In addition, the Activity in series [3] stood at 20.3%; in series [4], 0%; in series [5] it was 64.7%; in series [7] it was 87.3%. In addition, in series [6], the Ratio was 2.4.

For the origin of these results see ChEMBL document CHEMBL1157219, “Chalcones and other compounds from the exudates of Angelica keiskei and their cancer chemopreventive effects” (J Nat Prod, 2006).
